Data taken from ChEMBL document CHEMBL4152304, “Design, synthesis and anticancer activity of fluorocyclopentenyl-purines and - pyrimidines” (Eur J Med Chem, 2018).
pIC50: −log10 of the molar value.

Key:
Assay type in all cases: functional, cell-based
A549 = experiment: Cytotoxicity against human A549 cells assessed as decrease in cell viability after 72 hrs by SRB assay; details: A549, 72 h
In short: (§1)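 Cells from the Korean Cell Line Bank were grown in RPMI 1640 with 10% FBS and penicillin/streptomycin/amphotericin B at 37 °C under 5% CO2. They were seeded at 5 × 10^4 cells/mL and exposed to a range of compound concentrations for 72 h. Cells were fixed in 10% TCA and stained with 0.4% SRB in 1% acetic acid. Dye was dissolved in 10 mM Tris (pH 10.0) and read at A515. Viability is relative to vehicle; IC50 by nonlinear regression.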

HCT-116 = experiment: Cytotoxicity against human HCT116 cells assessed as decrease in cell viability after 72 hrs by SRB assay; details: HCT-116, 72 h; in short: as §1
SNU-638 = experiment: Cytotoxicity against human SNU638 cells assessed as decrease in cell viability after 72 hrs by SRB assay; details: SNU-638, 72 h; in short: as §1
MDA-MB-231 = experiment: Cytotoxicity against human MDA-MB-231 cells assessed as decrease in cell viability after 72 hrs by SRB assay; details: MDA-MB-231, 72 h
In short: (§2)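 Maintained in DMEM with 10% FBS and penicillin/streptomycin/amphotericin B at 37 °C in humidified 5% CO2; cell lines from the Korean Cell Line Bank. Plated at 5 × 10^4 cells/mL and treated with various concentrations for 72 h. Then 10% TCA fixation, 0.4% SRB staining in 1% acetic acid, solubilisation in 10 mM Tris pH 10.0 and absorbance at 515 nm. Viability is versus vehicle control; IC50 from nonlinear regression.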

SK-HEP1 = experiment: Cytotoxicity against human SKHEP1 cells assessed as decrease in cell viability after 72 hrs by SRB assay; details: SK-HEP1, 72 h; in short: as §2
PC-3 = experiment: Cytotoxicity against human PC3 cells assessed as decrease in cell viability after 72 hrs by SRB assay; details: PC-3, 72 h; in short: as §1

Row | Structure (SMILES) | pIC50 (A549) | pIC50 (HCT-116) | pIC50 (SNU-638) | pIC50 (MDA-MB-231) | pIC50 (SK-HEP1) | pIC50 (PC-3)
1 | OCC1=C(F)[C@@H](n2cnc3c(NC4CC4)ncnc32)[C@H](O)[C@@H]1O | < 4.00 | < 4.00 | < 4.00 | < 4.00 | < 4.00 | < 4.00
2 | Nc1nc(=O)n([C@@H]2C(F)=C(CO)[C@@H](O)[C@H]2O)cc1F | < 4.00 | < 4.00 | < 4.00 | < 4.00 | < 4.00 | < 4.00
3 | Nc1nc(O)c2ncn([C@@H]3C(F)=C(CO)[C@@H](O)[C@H]3O)c2n1 | < 4.00 | < 4.00 | < 4.00 | < 4.00 | < 4.00 | < 4.00
4 | Nc1nc(=O)n([C@@H]2C(F)=C(CO)[C@@H](O)[C@H]2O)cc1Br | < 4.00 | < 4.00 | < 4.00 | < 4.00 | < 4.00 | < 4.00
5 | OCC1=C(F)[C@@H](n2cnc3c(O)ncnc32)[C@H](O)[C@@H]1O | < 4.00 | < 4.00 | < 4.00 | < 4.00 | < 4.00 | < 4.00
6 | O=c1nc(O)c(Br)cn1[C@@H]1C(F)=C(CO)[C@@H](O)[C@H]1O | < 4.00 | 4.48 | 4.50 | 4.36 | 4.12 | 4.49
7 | O=c1nc(O)c(Cl)cn1[C@@H]1C(F)=C(CO)[C@@H](O)[C@H]1O | < 4.00 | < 4.00 | 4.06 | < 4.00 | < 4.00 | 4.21
8 | CC(C)OC(=O)[C@H](C)N[P@](=O)(OCC1=C(F)[C@@H](n2cnc3c(N)ncnc32)[C@H](O)[C@@H]1O)Oc1ccccc1 | 4.73 | 5.34 | 5.52 | 4.74 | 4.62 | 4.98
9 | Nc1nc(=O)n([C@@H]2C(F)=C(CO)[C@@H](O)[C@H]2O)cc1I | < 4.00 | 4.00 | 4.08 | 4.10 | < 4.00 | 4.08
10 | Nc1nc(N)c2ncn([C@@H]3C(F)=C(CO)[C@@H](O)[C@H]3O)c2n1 | 4.07 | 4.66 | 4.49 | 4.64 | < 4.00 | < 4.00
11 | CNc1ncnc2c1ncn2[C@@H]1C(F)=C(CO)[C@@H](O)[C@H]1O | 5.62 | 5.67 | 5.64 | 5.09 | 5.56 | 4.82
12 | Nc1nc(=O)n([C@@H]2C(F)=C(CO)[C@@H](O)[C@H]2O)cc1Cl | < 4.00 | < 4.00 | < 4.00 | < 4.00 | < 4.00 | < 4.00
13 | O=c1nc(O)c(F)cn1[C@@H]1C(F)=C(CO)[C@@H](O)[C@H]1O | < 4.00 | 4.28 | 4.56 | 4.17 | 4.15 | 4.36
14 | O=c1nc(O)c(I)cn1[C@@H]1C(F)=C(CO)[C@@H](O)[C@H]1O | < 4.00 | 4.07 | 4.15 | 4.26 | < 4.00 | 4.33
15 | Nc1nc(NC2CC2)c2ncn([C@@H]3C(F)=C(CO)[C@@H](O)[C@H]3O)c2n1 | < 4.00 | < 4.00 | < 4.00 | < 4.00 | < 4.00 | < 4.00
16 | Nc1ccn([C@@H]2O[C@H](CO)[C@@H](O)[C@@H]2O)c(=O)n1 [CYTARABINE] | 5.76 | 5.36 | 5.97 | 4.98 | 5.74 | 4.32
17 | Nc1ncnc2c1ncn2[C@@H]1C=C(CO)[C@@H](O)[C@H]1O [NEOPLANOCIN A] | 5.67 | 5.84 | 6.09 | 6.07 | 5.63 | 5.67
